In ChEMBL document CHEMBL4689842, “EUbOPEN Chemogenomics Library wave 1” (2021):
“And” between values parts separate entries of the source, which are not always exact repeats. Equal entries are not always repeated.

Tested on: Fibroblast
Assay: Multiplex assay against human fibroblast
Format: toxicity, cell-based
Outline: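 Values for tubulin, mitochondrial-mass and membrane-permeability phenotypes are per cents of cells with healthy nuclei. These cells were identified by CellPathfinder machine-learning gating of live cells that had been stained at seeding with Hoechst33342, BioTracker Green Microtubule Cytoskeleton Dye, MitoTracker Red and Annexin V Alexa Fluor 680 and imaged on a CQ1 microscope at 37°C and 5% CO2 after compound addition. The gating first set Hoechst high-intensity objects apart from normal cells, then split normal cells into healthy, pyknosed or fragmented nuclei, and pyknosed cells into mitotic or apoptotic.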

[1] = 12 h, 10 µM, compound concentration 10 uM, replicate 1
[2] = 12 h, 10 µM, compound concentration 10 uM, replicate 2
[3] = 24 h, 10 µM, compound concentration 10 uM, replicate 1
[4] = 24 h, 10 µM, compound concentration 10 uM, replicate 2
[5] = 12 h, 1 µM, compound concentration 1 uM, replicate 1
[6] = 12 h, 1 µM, compound concentration 1 uM, replicate 2
[7] = 24 h, 1 µM, compound concentration 1 uM, replicate 1
[8] = 24 h, 1 µM, compound concentration 1 uM, replicate 2
[9] = 48 h, 1 µM, compound concentration 1 uM, replicate 1
[10] = 48 h, 1 µM, compound concentration 1 uM, replicate 2
[11] = 48 h, 10 µM, compound concentration 10 uM, replicate 1
[12] = 48 h, 10 µM, compound concentration 10 uM, replicate 2

In the case of `CNCc1ccccc1-c1csc([C@@H](C)Nc2nc(C)nc3cc(OC)c(OC)cc23)c1` [BAY-293], the “Population Apoptotic (%)” value [1] is reported as 45% and 52%, the “Population Fragmented Nuclei (%)” value [1] is reported as 29% and 38% and the “Population Healthy Nuclei (%)” value [1] is reported as 45% and 27%. For the same molecule, the “Population Membrane Permeable-Phenotype (%)” value [1] was 11% and 24%, the “Population Mitotic Cells (%)” value [1] was 54% and 47% and the “Population Normal (%)” value [1] was 58% and 87%. The “Population Pyknosed Nuclei (%)” value [1] was 24% and 33%, the “Population Apoptotic (%)” value [2] was 83% and 66% and the “Population Fragmented Nuclei (%)” value [2] was 50% and 52%. The “Population Healthy Nuclei (%)” value [2] was 17% and 31%, the “Population Hoechst High Intensity Objects (%)” value [2] was 34% and 42% and the “Population Membrane Permeable-Phenotype (%)” value [2] was 20% and 8%. The “Population Mitotic Cells (%)” value [2] was 16% and 33%, the “Population Normal (%)” value [2] was 65% and 57% and the “Population Pyknosed Nuclei (%)” value [2] was 32% and 16%. For the same molecule, the “Population Tubulin-Different-Phenotype (%)” value [2] was 50% and 30%, the “Population Apoptotic (%)” value [3] was 89% and 38% and the “Population Fragmented Nuclei (%)” value [3] was 36% and 23%. For the same molecule, the “Population Hoechst High Intensity Objects (%)” value [3] was 16% and 40%, the “Population Membrane Permeable-Phenotype (%)” value [3] was 11% and 4% and the “Population Normal (%)” value [3] was 83% and 59%. The “Population Pyknosed Nuclei (%)” value [3] was 56% and 28%, the “Population Tubulin-Different-Phenotype (%)” value [3] was 22% and 14% and the “Population Apoptotic (%)” value [4] was 66% and 90%. For the same molecule, the “Population Fragmented Nuclei (%)” value [4] was 52% and 60%, the “Population Hoechst High Intensity Objects (%)” value [4] was 44% and the “Population Normal (%)” value [4] was 55%. For the same molecule, the “Population Pyknosed Nuclei (%)” value [4] was 10% and 27% and the “Population Tubulin-Different-Phenotype (%)” value [4] was 38% and 20%.

With `Cl.O=C(O)c1cc(-c2ccc(C3CCNCC3)cc2)c2ccc(-c3ccc(C(F)(F)F)cc3)cc2c1` the “Population Apoptotic (%)” value [5] was 65%, the “Population Fragmented Nuclei (%)” value [5] was 31% and the “Population Healthy Nuclei (%)” value [5] was 31%. For the same molecule, the “Population Hoechst High Intensity Objects (%)” value [5] was 20%, the “Population Membrane Permeable-Phenotype (%)” value [5] was 31% and the “Population Mitochondria Different-Phenotype (%)” value [5] was 5%. The “Population Mitotic Cells (%)” value [5] was 34%, the “Population Normal (%)” value [5] was 79% and the “Population Pyknosed Nuclei (%)” value [5] was 37%. The “Population Tubulin-Different-Phenotype (%)” value [5] was 21%, the “Total Cell Count” value [5] was 77 and the “Population Apoptotic (%)” value [6] was 50%. For the same molecule, the “Population Fragmented Nuclei (%)” value [6] was 11%, the “Population Healthy Nuclei (%)” value [6] was 83% and the “Population Hoechst High Intensity Objects (%)” value [6] was 5%. The “Population Membrane Permeable-Phenotype (%)” value [6] was 3%, the “Population Mitochondria Different-Phenotype (%)” value [6] was 16% and the “Population Mitotic Cells (%)” value [6] was 50%. For the same molecule, the “Population Normal (%)” value [6] was 94%, the “Population Pyknosed Nuclei (%)” value [6] was 5% and the “Population Tubulin-Different-Phenotype (%)” value [6] was 36%. The “Total Cell Count” value [6] was 60, the “Population Apoptotic (%)” value [1] was 62% and the “Population Fragmented Nuclei (%)” value [1] was 27%. The “Population Healthy Nuclei (%)” value [1] was 40%, the “Population Hoechst High Intensity Objects (%)” value [1] was 18% and the “Population Membrane Permeable-Phenotype (%)” value [1] was 5%. For the same molecule, the “Population Mitochondria Different-Phenotype (%)” value [1] was 20%, the “Population Mitotic Cells (%)” value [1] was 37% and the “Population Normal (%)” value [1] was 81%. The “Population Pyknosed Nuclei (%)” value [1] was 32%, the “Population Tubulin-Different-Phenotype (%)” value [1] was 57% and the “Total Cell Count” value [1] was 122. For the same molecule, the “Population Apoptotic (%)” value [2] was 60%, the “Population Fragmented Nuclei (%)” value [2] was 14% and the “Population Healthy Nuclei (%)” value [2] was 64%. The “Population Hoechst High Intensity Objects (%)” value [2] was 14%, the “Population Membrane Permeable-Phenotype (%)” value [2] was 10% and the “Population Mitochondria Different-Phenotype (%)” value [2] was 13%. The “Population Mitotic Cells (%)” value [2] was 40%, the “Population Normal (%)” value [2] was 85% and the “Population Pyknosed Nuclei (%)” value [2] was 21%. For the same molecule, the “Population Tubulin-Different-Phenotype (%)” value [2] was 23%, the “Total Cell Count” value [2] was 38 and the “Population Apoptotic (%)” value [7] was 62%. The “Population Fragmented Nuclei (%)” value [7] was 24%, the “Population Healthy Nuclei (%)” value [7] was 47% and the “Population Hoechst High Intensity Objects (%)” value [7] was 21%. For the same molecule, the “Population Membrane Permeable-Phenotype (%)” value [7] was 44%, the “Population Mitochondria Different-Phenotype (%)” value [7] was 7% and the “Population Mitotic Cells (%)” value [7] was 37%. The “Population Normal (%)” value [7] was 78%, the “Population Pyknosed Nuclei (%)” value [7] was 28% and the “Population Tubulin-Different-Phenotype (%)” value [7] was 44%. The “Total Cell Count” value [7] was 73, the “Population Apoptotic (%)” value [8] was 20% and the “Population Fragmented Nuclei (%)” value [8] was 11%. For the same molecule, the “Population Healthy Nuclei (%)” value [8] was 79%, the “Population Hoechst High Intensity Objects (%)” value [8] was 3% and the “Population Membrane Permeable-Phenotype (%)” value [8] was 4%. For the same molecule, the “Population Mitochondria Different-Phenotype (%)” value [8] was 9%, the “Population Mitotic Cells (%)” value [8] was 80% and the “Population Normal (%)” value [8] was 96%. For the same molecule, the “Population Pyknosed Nuclei (%)” value [8] was 9%, the “Population Tubulin-Different-Phenotype (%)” value [8] was 30% and the “Total Cell Count” value [8] was 62. The “Population Apoptotic (%)” value [3] was 53%, the “Population Fragmented Nuclei (%)” value [3] was 35% and the “Population Healthy Nuclei (%)” value [3] was 36%. For the same molecule, the “Population Hoechst High Intensity Objects (%)” value [3] was 15%, the “Population Membrane Permeable-Phenotype (%)” value [3] was 12% and the “Population Mitochondria Different-Phenotype (%)” value [3] was 27%. The “Population Mitotic Cells (%)” value [3] was 46%, the “Population Normal (%)” value [3] was 84% and the “Population Pyknosed Nuclei (%)” value [3] was 28%. The “Population Tubulin-Different-Phenotype (%)” value [3] was 62%, the “Total Cell Count” value [3] was 131 and the “Population Apoptotic (%)” value [4] was 61%. The “Population Fragmented Nuclei (%)” value [4] was 17%, the “Population Healthy Nuclei (%)” value [4] was 61% and the “Population Hoechst High Intensity Objects (%)” value [4] was 8%. The “Population Membrane Permeable-Phenotype (%)” value [4] was 7%, the “Population Mitochondria Different-Phenotype (%)” value [4] was 5% and the “Population Mitotic Cells (%)” value [4] was 38%. For the same molecule, the “Population Normal (%)” value [4] was 91%, the “Population Pyknosed Nuclei (%)” value [4] was 20% and the “Population Tubulin-Different-Phenotype (%)” value [4] was 16%. The “Total Cell Count” value [4] was 56, the “Population Apoptotic (%)” value [9] was 50% and the “Population Fragmented Nuclei (%)” value [9] was 30%. The “Population Healthy Nuclei (%)” value [9] was 40%, the “Population Hoechst High Intensity Objects (%)” value [9] was 20% and the “Population Membrane Permeable-Phenotype (%)” value [9] was 48%. For the same molecule, the “Population Mitochondria Different-Phenotype (%)” value [9] was 0%, the “Population Mitotic Cells (%)” value [9] was 50% and the “Population Normal (%)” value [9] was 79%. For the same molecule, the “Population Pyknosed Nuclei (%)” value [9] was 29%, the “Population Tubulin-Different-Phenotype (%)” value [9] was 40% and the “Total Cell Count” value [9] was 78. The “Population Apoptotic (%)” value [10] was 100%, the “Population Fragmented Nuclei (%)” value [10] was 16% and the “Population Healthy Nuclei (%)” value [10] was 82%. The “Population Hoechst High Intensity Objects (%)” value [10] was 8%, the “Population Membrane Permeable-Phenotype (%)” value [10] was 6% and the “Population Mitochondria Different-Phenotype (%)” value [10] was 2%. The “Population Mitotic Cells (%)” value [10] was 0%, the “Population Normal (%)” value [10] was 91% and the “Population Pyknosed Nuclei (%)” value [10] was 1%. The “Population Tubulin-Different-Phenotype (%)” value [10] was 26%, the “Total Cell Count” value [10] was 104 and the “Population Apoptotic (%)” value [11] was 76%. The “Population Fragmented Nuclei (%)” value [11] was 42%, the “Population Healthy Nuclei (%)” value [11] was 46% and the “Population Hoechst High Intensity Objects (%)” value [11] was 21%. The “Population Membrane Permeable-Phenotype (%)” value [11] was 11%, the “Population Mitochondria Different-Phenotype (%)” value [11] was 9% and the “Population Mitotic Cells (%)” value [11] was 23%. The “Population Normal (%)” value [11] was 78%, the “Population Pyknosed Nuclei (%)” value [11] was 11% and the “Population Tubulin-Different-Phenotype (%)” value [11] was 37%. The “Total Cell Count” value [11] was 146, the “Population Apoptotic (%)” value [12] was 100% and the “Population Fragmented Nuclei (%)” value [12] was 57%. The “Population Healthy Nuclei (%)” value [12] was 38%, the “Population Hoechst High Intensity Objects (%)” value [12] was 9% and the “Population Membrane Permeable-Phenotype (%)” value [12] was 4%. The “Population Mitochondria Different-Phenotype (%)” value [12] was 12%, the “Population Mitotic Cells (%)” value [12] was 0% and the “Population Normal (%)” value [12] was 90%. The “Population Pyknosed Nuclei (%)” value [12] was 3%, the “Population Tubulin-Different-Phenotype (%)” value [12] was 58% and the “Total Cell Count” value [12] was 139.
